Converted amounts (≈) assume the structure as drawn.
Tests used:
Format in all cases: functional
Pichia kudriavzevii = assay: Antifungal activity against Candida krusei after 24 hrs by serial dilution method
Method in brief: (§1)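 NCCLS broth microdilution in 96-well plates, with ATCC or clinical isolate strains. Medium was RPMI 1640 buffered with 0.165 M MOPS, and compounds were dissolved in DMSO and serially diluted in medium. Yeasts were incubated at 35 °C and growth was read at 24 h. MIC80 was taken as the lowest concentration giving ≥80% growth inhibition versus the drug-free control.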

Candida albicans = assay: Antifungal activity against Candida albicans after 24 hrs by serial dilution method; method in brief: as §1
Candida parapsilosis = assay: Antifungal activity against Candida parapsilosis after 24 hrs by serial dilution method; conditions: Lodderomyces parapsilosis; method in brief: as §1
Cryptococcus neoformans = assay: Antifungal activity against Cryptococcus neoformans after 72 hrs by serial dilution method
Method in brief: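 Cryptococcus yeast, ATCC or clinical isolate, tested by NCCLS serial dilution in 96-well plates with RPMI 1640 plus 0.165 M MOPS. Compounds were dissolved in DMSO and serially diluted in medium. Incubation was at 35 °C with MIC80 read at 72 h, defined as the lowest concentration giving ≥80% growth inhibition relative to control.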

Candida tropicalis = assay: Antifungal activity against Candida tropicalis after 24 hrs by serial dilution method; method in brief: as §1
Trichophyton rubrum = assay: Antifungal activity against Trichophyton rubrum by serial dilution method
Method in brief: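 Dermatophyte, ATCC or clinical isolate, tested by NCCLS serial-dilution microtest in RPMI 1640 buffered with 0.165 M MOPS. Compounds were dissolved in DMSO and diluted serially in medium, and incubation was at 28 °C. The endpoint was MIC80, the lowest concentration reducing turbidity to ≥80% inhibition of control growth.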

MIC80 (Pichia kudriavzevii) [µg/mL]	MIC80 (Candida albicans) [µg/mL]	MIC80 (Candida parapsilosis) [µg/mL]	MIC80 (Cryptococcus neoformans) [µg/mL]	MIC80 (Candida tropicalis) [µg/mL]	MIC80 (Trichophyton rubrum) [µg/mL]	Compound
4 (≈ 8.69 µM)	2 (≈ 4.34 µM)	> 64	16 (≈ 34.7 µM)	8 (≈ 17.4 µM)	2 (≈ 4.34 µM)	COC(=O)CN(CCCOc1ccccc1)CC(O)(Cn1cncn1)c1ccc(F)cc1F (racemic)
8 (≈ 16.7 µM)	2 (≈ 4.18 µM)	64 (≈ 134 µM)	16 (≈ 33.4 µM)	8 (≈ 16.7 µM)	16 (≈ 33.4 µM)	OC(CN(CCCOc1ccccc1)Cc1ccccc1)(Cn1cncn1)c1ccc(F)cc1F (racemic)
1 (≈ 2.25 µM)	2 (≈ 4.5 µM)	16 (≈ 36 µM)	4 (≈ 9 µM)	8 (≈ 18 µM)	8 (≈ 18 µM)	CCCCN(CCCOc1ccccc1)CC(O)(Cn1cncn1)c1ccc(F)cc1F (racemic)
1 (≈ 2.4 µM)	0.0313 (≈ 0.0752 µM)	2 (≈ 4.8 µM)	1 (≈ 2.4 µM)	0.5 (≈ 1.2 µM)	1 (≈ 2.4 µM)	CCN(CCCOc1ccccc1)CC(O)(Cn1cncn1)c1ccc(F)cc1F (racemic)
4 (≈ 7.64 µM)	4 (≈ 7.64 µM)	8 (≈ 15.3 µM)	16 (≈ 30.6 µM)	8 (≈ 15.3 µM)	8 (≈ 15.3 µM)	CC(C)CN(CCCOc1ccc(Br)cc1)CC(O)(Cn1cncn1)c1ccc(F)cc1F (racemic)
2 (≈ 3.94 µM)	2 (≈ 3.94 µM)	16 (≈ 31.5 µM)	4 (≈ 7.88 µM)	1 (≈ 1.97 µM)	8 (≈ 15.8 µM)	C=CCN(CCCOc1ccc(Br)cc1)CC(O)(Cn1cncn1)c1ccc(F)cc1F (racemic)

The remaining lines, values behind:

Compound	MIC80 (Pichia kudriavzevii) [µg/mL]	MIC80 (Candida albicans) [µg/mL]	MIC80 (Candida parapsilosis) [µg/mL]	MIC80 (Cryptococcus neoformans) [µg/mL]	MIC80 (Candida tropicalis) [µg/mL]	MIC80 (Trichophyton rubrum) [µg/mL]
CN(CCCOc1ccc(Br)cc1)CC(O)(Cn1cncn1)c1ccc(F)cc1F (centres undefined)	2 (≈ 4.16 µM)	0.5 (≈ 1.04 µM)	1 (≈ 2.08 µM)	1 (≈ 2.08 µM)	2 (≈ 4.16 µM)	2 (≈ 4.16 µM)
CN(CCCOc1ccccc1)CC(O)(Cn1cncn1)c1ccc(F)cc1F (centres undefined)	0.5 (≈ 1.24 µM)	0.0125 (≈ 0.0311 µM)	0.125 (≈ 0.311 µM)	1 (≈ 2.48 µM)	< 0.125	1 (≈ 2.48 µM)
CCOC(=O)CN(CCCOc1ccccc1)CC(O)(Cn1cncn1)c1ccc(F)cc1F (racemic)	4 (≈ 8.43 µM)	2 (≈ 4.21 µM)	> 64	8 (≈ 16.9 µM)	8 (≈ 16.9 µM)	8 (≈ 16.9 µM)
OC(CN(CCCOc1ccccc1)Cc1ccc(F)cc1)(Cn1cncn1)c1ccc(F)cc1F (racemic)	8 (≈ 16.1 µM)	4 (≈ 8.06 µM)	16 (≈ 32.2 µM)	8 (≈ 16.1 µM)	8 (≈ 16.1 µM)	32 (≈ 64.4 µM)
Cc1ccc(CN(CCCOc2ccccc2)CC(O)(Cn2cncn2)c2ccc(F)cc2F)cc1 (racemic)	4 (≈ 8.12 µM)	8 (≈ 16.2 µM)	8 (≈ 16.2 µM)	4 (≈ 8.12 µM)	8 (≈ 16.2 µM)	16 (≈ 32.5 µM)
CCCN(CCCOc1ccccc1)CC(O)(Cn1cncn1)c1ccc(F)cc1F (racemic)	1 (≈ 2.32 µM)	1 (≈ 2.32 µM)	32 (≈ 74.3 µM)	1 (≈ 2.32 µM)	16 (≈ 37.2 µM)	4 (≈ 9.29 µM)
OC(CNCCCOc1ccccc1)(Cn1cncn1)c1ccc(F)cc1F (racemic)	< 0.125	0.0625 (≈ 0.161 µM)	0.5 (≈ 1.29 µM)	1 (≈ 2.57 µM)	< 0.125	2 (≈ 5.15 µM)
C#CCN(CCCOc1ccc(Br)cc1)CC(O)(Cn1cncn1)c1ccc(F)cc1F (racemic)	8 (≈ 15.8 µM)	0.5 (≈ 0.989 µM)	32 (≈ 63.3 µM)	8 (≈ 15.8 µM)	8 (≈ 15.8 µM)	8 (≈ 15.8 µM)

Reference: ChEMBL document CHEMBL2034974, “Design, synthesis and structure-activity relationships of new triazole derivatives containing N-substituted phenoxypropylamino side chains” (2012)
